# Assay results published in ChEMBL document CHEMBL4304834, “3-Amino-chromanes and Tetrahydroquinolines as Selective 5-HT2B, 5-HT7, or σ1 Receptor Ligands” (ACS Med Chem Lett, 2019).
# Tests used:
# [1] = target: Muscarinic acetylcholine receptor M3 (Homo sapiens, UniProt P20309); assay: Displacement of [3H]-QNB/[3H]-NMS from human recombinant Muscarinic acetylcholine M3 receptor expressed in stable CHO cells after 90 mins by microbeta scintillation counting method; type: cell-based
# Summary of the method: (§1)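 Radioligand binding was run by the NIMH Psychoactive Drug Screening Program. Compounds were first screened at 10 μM. Those giving ≥50% binding were taken to full competition curves. Ki is reported as pKi from a sigmoidal curve fit of triplicate measurements in a single experiment; the error is the curve-fit error.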
# [2] = target: T1, Muscarinic acetylcholine receptor M5 (Homo sapiens, UniProt P08912); assay: Displacement of [3H]-QNB/[3H]-NMS from human recombinant Muscarinic acetylcholine M5 receptor expressed in stable CHO cells after 90 mins by microbeta scintillation counting method; type: cell-based; summary of the method: as §1
# T1 sequence (P08912 whole entry): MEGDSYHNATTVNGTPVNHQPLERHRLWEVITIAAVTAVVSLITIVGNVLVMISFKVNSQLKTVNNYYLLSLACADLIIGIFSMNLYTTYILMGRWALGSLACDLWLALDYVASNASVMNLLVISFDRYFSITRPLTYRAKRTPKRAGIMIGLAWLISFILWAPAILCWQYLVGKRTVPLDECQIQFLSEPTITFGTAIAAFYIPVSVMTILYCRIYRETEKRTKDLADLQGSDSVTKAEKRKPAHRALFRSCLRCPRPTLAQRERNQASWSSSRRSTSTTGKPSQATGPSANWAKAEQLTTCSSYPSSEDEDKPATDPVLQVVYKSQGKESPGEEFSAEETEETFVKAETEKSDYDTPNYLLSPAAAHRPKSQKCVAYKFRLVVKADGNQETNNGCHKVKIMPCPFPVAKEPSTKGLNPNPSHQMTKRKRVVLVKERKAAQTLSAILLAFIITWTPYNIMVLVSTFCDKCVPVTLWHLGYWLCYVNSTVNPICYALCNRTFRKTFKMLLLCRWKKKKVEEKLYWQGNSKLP
# [3] = target: T2, Alpha-1A adrenergic receptor (Homo sapiens, UniProt P35348); assay: Displacement of [3H]-Prazosin from human recombinant adrenergic alpha1A receptor expressed in cells after 90 mins by microbeta scintillation counting method; type: cell-based; summary of the method: as §1
# T2 sequence (P35348 whole entry): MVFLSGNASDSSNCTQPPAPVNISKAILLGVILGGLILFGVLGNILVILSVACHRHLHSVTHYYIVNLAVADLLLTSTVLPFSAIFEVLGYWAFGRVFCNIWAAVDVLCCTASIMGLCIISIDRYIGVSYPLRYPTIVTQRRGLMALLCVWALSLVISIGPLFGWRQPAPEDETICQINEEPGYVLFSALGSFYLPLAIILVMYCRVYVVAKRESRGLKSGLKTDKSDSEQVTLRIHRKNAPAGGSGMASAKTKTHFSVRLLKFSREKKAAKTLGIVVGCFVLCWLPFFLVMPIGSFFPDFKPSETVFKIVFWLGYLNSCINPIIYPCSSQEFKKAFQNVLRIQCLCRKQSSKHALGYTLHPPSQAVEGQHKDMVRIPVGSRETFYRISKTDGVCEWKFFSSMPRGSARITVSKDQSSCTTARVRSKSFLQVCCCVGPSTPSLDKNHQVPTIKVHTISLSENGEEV
# [4] = target: 5-hydroxytryptamine receptor 6 (Homo sapiens, UniProt P50406); assay: Displacement of [3H]-LSD from human recombinant 5-HT6 receptor expressed in stable HEK cells after 90 mins by microbeta scintillation counting method; type: cell-based
# Summary of the method: (§2)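 Radioligand binding run by the NIMH Psychoactive Drug Screening Program. […] Otherwise Ki comes from sigmoidal curve fits of triplicate measurements in a single experiment, or is averaged over repeated experiments each run in triplicate.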
# [5] = target: D(1B) dopamine receptor (Homo sapiens, UniProt P21918); assay: Displacement of [3H]-SCH23390 from human recombinant dopamine D5 receptor expressed in HEKT cells at 10 uM after 90 mins by microbeta scintillation counting method relative to control; type: cell-based
# [6] = target: T3, Alpha-2C adrenergic receptor (Homo sapiens, UniProt P18825); assay: Displacement of [3H]-Rauwolscine from human recombinant adrenergic Alpha2C receptor expressed in stable MDCK cells after 90 mins by microbeta scintillation counting method; type: cell-based; summary of the method: as §1
# T3 sequence (P18825 whole entry): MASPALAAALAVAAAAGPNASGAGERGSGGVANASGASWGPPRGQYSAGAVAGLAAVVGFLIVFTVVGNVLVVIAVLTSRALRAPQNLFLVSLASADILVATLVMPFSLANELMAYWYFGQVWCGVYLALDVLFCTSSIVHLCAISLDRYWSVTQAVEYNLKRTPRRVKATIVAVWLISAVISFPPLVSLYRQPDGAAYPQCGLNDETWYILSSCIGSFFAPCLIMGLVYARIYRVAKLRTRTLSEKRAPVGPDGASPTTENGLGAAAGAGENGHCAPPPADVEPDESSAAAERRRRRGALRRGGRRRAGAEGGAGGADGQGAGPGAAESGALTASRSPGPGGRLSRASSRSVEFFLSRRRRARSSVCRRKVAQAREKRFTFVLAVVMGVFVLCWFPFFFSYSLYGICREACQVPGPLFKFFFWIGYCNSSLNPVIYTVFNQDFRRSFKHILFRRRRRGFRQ
# [7] = target: GABA-A receptor; anion channel; assay: Displacement of [3H]-Muscimol from GABAA receptor in rat brain incubated for 90 mins by microbeta scintillation counting method; type: tissue-based
# Summary of the method: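 Radioligand binding run by the NIMH Psychoactive Drug Screening Program. Otherwise Ki comes from sigmoidal curve fits of triplicate measurements in a single experiment, or is averaged over repeated experiments each run in triplicate.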
# [8] = target: Beta-3 adrenergic receptor (Homo sapiens, UniProt P13945); assay: Displacement of [3H]-CGP12177 from human recombinant adrenergic Beta3 receptor expressed in Flp-In HEK cells after 90 mins by microbeta scintillation counting method; type: cell-based; summary of the method: as §2
# [9] = target: 5-hydroxytryptamine receptor 1B (Homo sapiens, UniProt P28222); assay: Displacement of [3H]5-CT from human recombinant 5-HT1B receptor expressed in stable HEK cells at 10 uM after 90 mins by microbeta scintillation counting method relative to control; type: cell-based
# Chain of 5-hydroxytryptamine receptor 1B (P28222 whole entry): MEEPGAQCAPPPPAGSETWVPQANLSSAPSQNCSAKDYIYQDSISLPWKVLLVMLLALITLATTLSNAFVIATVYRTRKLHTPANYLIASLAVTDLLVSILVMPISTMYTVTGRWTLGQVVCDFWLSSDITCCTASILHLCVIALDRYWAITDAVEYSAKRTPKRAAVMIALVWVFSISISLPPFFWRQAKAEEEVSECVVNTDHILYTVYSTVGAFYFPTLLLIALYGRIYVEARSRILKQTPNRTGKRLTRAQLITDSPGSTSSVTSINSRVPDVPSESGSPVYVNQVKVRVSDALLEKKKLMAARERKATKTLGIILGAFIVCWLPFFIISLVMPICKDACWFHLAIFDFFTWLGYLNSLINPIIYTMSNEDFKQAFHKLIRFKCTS
# Chain of D(1B) dopamine receptor (P21918 whole entry): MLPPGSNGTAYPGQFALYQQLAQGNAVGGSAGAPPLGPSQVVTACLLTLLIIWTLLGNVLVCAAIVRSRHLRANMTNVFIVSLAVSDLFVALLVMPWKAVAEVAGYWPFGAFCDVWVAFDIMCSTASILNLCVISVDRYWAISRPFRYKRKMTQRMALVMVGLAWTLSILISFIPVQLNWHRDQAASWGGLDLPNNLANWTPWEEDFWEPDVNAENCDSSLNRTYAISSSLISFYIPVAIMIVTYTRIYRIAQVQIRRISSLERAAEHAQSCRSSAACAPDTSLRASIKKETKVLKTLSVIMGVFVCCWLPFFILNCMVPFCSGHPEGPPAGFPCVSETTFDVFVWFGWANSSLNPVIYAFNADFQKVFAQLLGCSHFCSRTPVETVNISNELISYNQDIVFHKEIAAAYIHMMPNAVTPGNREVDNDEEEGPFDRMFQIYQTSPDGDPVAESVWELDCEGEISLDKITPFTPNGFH
# Chain of 5-hydroxytryptamine receptor 6 (P50406 whole entry): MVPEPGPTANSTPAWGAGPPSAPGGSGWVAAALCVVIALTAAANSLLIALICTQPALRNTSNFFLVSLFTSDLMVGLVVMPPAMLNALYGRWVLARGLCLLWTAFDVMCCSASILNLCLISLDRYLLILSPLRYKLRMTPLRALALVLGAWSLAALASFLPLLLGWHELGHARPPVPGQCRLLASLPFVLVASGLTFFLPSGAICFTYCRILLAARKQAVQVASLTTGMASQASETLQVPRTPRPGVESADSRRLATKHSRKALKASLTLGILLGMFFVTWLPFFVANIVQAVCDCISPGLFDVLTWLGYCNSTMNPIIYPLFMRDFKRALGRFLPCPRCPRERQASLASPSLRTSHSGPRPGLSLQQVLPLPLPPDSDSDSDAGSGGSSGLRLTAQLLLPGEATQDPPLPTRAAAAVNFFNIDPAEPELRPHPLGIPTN
# Chain of Muscarinic acetylcholine receptor M3 (P20309 whole entry): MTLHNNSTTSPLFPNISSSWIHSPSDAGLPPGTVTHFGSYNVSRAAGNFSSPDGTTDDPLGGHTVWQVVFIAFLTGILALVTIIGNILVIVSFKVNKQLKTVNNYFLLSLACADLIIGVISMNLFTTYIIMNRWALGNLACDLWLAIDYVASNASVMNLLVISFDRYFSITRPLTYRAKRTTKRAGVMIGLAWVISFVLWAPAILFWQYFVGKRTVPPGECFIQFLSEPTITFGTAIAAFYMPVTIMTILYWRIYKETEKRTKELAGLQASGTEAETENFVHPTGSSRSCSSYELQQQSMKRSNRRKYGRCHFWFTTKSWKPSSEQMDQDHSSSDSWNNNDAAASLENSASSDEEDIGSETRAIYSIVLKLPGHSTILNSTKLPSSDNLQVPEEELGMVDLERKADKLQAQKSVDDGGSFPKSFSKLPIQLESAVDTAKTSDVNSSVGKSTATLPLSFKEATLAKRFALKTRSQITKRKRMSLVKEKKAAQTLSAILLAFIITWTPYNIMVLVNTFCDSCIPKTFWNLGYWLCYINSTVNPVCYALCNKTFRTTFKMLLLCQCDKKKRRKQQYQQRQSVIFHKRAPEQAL
# Chain of Beta-3 adrenergic receptor (P13945 whole entry): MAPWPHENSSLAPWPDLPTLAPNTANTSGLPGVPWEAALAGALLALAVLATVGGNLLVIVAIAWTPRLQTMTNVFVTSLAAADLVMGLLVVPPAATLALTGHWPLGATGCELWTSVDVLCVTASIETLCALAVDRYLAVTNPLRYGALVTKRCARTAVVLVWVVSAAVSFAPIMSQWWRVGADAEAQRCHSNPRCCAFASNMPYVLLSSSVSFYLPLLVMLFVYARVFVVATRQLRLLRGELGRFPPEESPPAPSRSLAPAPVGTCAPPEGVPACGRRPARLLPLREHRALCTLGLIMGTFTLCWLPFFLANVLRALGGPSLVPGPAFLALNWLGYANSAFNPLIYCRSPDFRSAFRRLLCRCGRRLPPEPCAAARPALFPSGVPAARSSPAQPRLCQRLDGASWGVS
Compound,Ki [1] [µM],Ki [2] [µM],Ki [3] [µM],Ki [4] [µM],inhibition [5] [%],Ki [6] [µM],pKi [7],Ki [8] [µM],inhibition [9] [%]
COc1cc(OC)c2c(c1)OC[C@@]1(C)NCC[C@@H]21 (racemic),> 10,> 10,> 10,> 10,< 50,> 10,< 5,> 10,< 50
C[C@@]12CN(c3ccccc3)c3ccccc3[C@@H]1CCN2 (racemic),> 10,> 10,> 10,> 10,,1,,> 10,
CC[C@H]1c2cc(OC)ccc2CC[C@@]1(C)N (racemic),> 10,> 10,> 10,> 10,< 50,> 10,< 5,> 10,< 50
CC[C@H]1c2cc(C)ccc2OC[C@@]1(C)N (racemic),> 10,> 10,> 10,> 10,< 50,> 10,< 5,> 10,< 50
CC[C@H]1c2ccccc2N(c2ccccc2)C[C@@]1(C)N (racemic),> 10,> 10,1.58,> 10,,> 10,,1,
